Measurements from ChEMBL document CHEMBL1938272 (Bioorg Med Chem, 2012).

Experiments:
Aromatase [1] = target: T1, Aromatase (Homo sapiens, UniProt P11511); conditions: 2 h, read-out: Imax
T1 sequence (P11511 whole entry): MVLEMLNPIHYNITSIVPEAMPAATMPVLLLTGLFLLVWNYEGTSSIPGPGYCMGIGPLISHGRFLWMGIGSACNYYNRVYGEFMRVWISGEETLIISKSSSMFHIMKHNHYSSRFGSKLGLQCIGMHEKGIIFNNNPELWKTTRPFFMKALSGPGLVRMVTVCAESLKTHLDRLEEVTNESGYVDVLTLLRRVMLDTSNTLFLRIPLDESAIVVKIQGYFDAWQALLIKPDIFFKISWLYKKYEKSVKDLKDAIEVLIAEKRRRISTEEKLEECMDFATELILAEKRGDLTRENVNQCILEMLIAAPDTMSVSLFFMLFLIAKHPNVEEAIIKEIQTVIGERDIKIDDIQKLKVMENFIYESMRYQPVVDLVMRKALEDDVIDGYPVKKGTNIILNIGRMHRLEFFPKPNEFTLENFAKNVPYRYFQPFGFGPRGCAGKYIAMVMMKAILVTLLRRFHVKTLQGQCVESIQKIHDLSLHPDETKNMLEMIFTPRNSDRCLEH

Aromatase [2] = target: T1, Aromatase
[3] = target: NAD(P)H dehydrogenase [quinone] 1 (Mus musculus) (UniProt Q64669); test: Induction of QR1-mediated cytoprotective activity in mouse Hepa-1c1c7 cells at 50 uM assessed as cell survival; type: cell-based
Chain of NAD(P)H dehydrogenase [quinone] 1 (Mus musculus) (Q64669 whole entry): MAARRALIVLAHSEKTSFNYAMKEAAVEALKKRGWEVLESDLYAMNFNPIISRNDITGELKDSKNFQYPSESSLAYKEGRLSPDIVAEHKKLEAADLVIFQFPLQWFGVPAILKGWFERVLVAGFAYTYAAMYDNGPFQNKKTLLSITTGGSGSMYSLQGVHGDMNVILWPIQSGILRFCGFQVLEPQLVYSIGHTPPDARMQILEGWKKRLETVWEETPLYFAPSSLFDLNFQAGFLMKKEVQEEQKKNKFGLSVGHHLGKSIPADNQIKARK

RAW264.7 = test: Antiinflammatory activity in mouse RAW264.7 cells assessed as inhibition of LPS-induced NO production at 40 uM preincubated for 30 mins before LPS challenge by Griess method
HEK293 = test: Inhibition of TNFalpha-activated NF-kappaB expressed in HEK293 cells at 50 uM by luciferase reporter gene assay; type: cell-based
[4] = tested on: Radical scavenging activity; test: Antioxidant activity assessed as DPPH free radical scavenging activity at 400 uM after 30 mins by spectrophotometry; type: functional
MCF7 = test: Antiproliferative activity against human MCF7 cells after 72 hrs by SRB assay; type: functional, cell-based; conditions: MCF7, 72 h
Procedure, shortened: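 MCF-7 breast cancer cells exposed to serially diluted compounds (DMSO) for 72 h at 37 °C in CO2 incubator; fixed with 10% trichloroacetic acid, stained with 0.4% SRB, OD read at 515 nm. Zero-day control of 1 × 10^4 cells per well processed after 30 min. Survival = (OD test − OD zero-day)/(OD control − OD zero-day) × 100; IC50 from survival.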

[5] = target: NAD(P)H dehydrogenase [quinone] 1 (Mus musculus) (UniProt Q64669); test: Induction of QR1-mediated cytoprotective activity in mouse TAOc1 mutant Hepa cells at 50 uM assessed as cell survival; type: cell-based
[6] = target: NAD(P)H dehydrogenase [quinone] 1 (Mus musculus) (UniProt Q64669); test: Induction of QR1-mediated cytoprotective activity in mouse BPrc1 cells at 50 uM assessed as cell survival; type: cell-based
[7] = target: NAD(P)H dehydrogenase [quinone] 1 (Mus musculus) (UniProt Q64669); test: Induction of QR1 activity in mouse Hepa-1c1c7 cells using MTT as substrate by spectrophotometry; type: cell-based
Procedure, shortened: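 Mouse hepatoma Hepa 1c1c7 cells were incubated with compound, then permeabilised with digitonin. QR1 activity was read as MTT reduction to formazan at 595 nm, with crystal violet total protein run in parallel. Induction ratio is activity versus control; CD is the concentration doubling activity, derived only when the ratio is above 2.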

[8] = target: NAD(P)H dehydrogenase [quinone] 1 (Mus musculus) (UniProt Q64669); test: Induction of QR1 activity in mouse TAOc1 mutant Hepa cells using MTT as substrate by spectrophotometry; type: cell-based
[9] = target: NAD(P)H dehydrogenase [quinone] 1 (Mus musculus) (UniProt Q64669); test: Induction of QR1 activity in mouse BPrc1 cells using MTT as substrate by spectrophotometry; type: cell-based

What does the source list for Ic1ccc(-c2nsc(-c3ccc(I)cc3)n2)cc1?
inhibition at 50 µM (Aromatase [1]): 36.7%; IC50 (Aromatase [2]): > 50 µM; Survival [3]: 105%; inhibition at 40 µM (RAW264.7): 20.3%; inhibition (HEK293): 0%

How did the inhibition at 50 µM (Aromatase [1]) turn out when Cc1ccc(-c2nsc(-c3ccc(C)cc3Br)n2)c(Br)c1 was run?
Its inhibition at 50 µM is 48.3%.

What about the IC50 (Aromatase [2]) of the same molecule?
The IC50 was greater than 50 µM.

And the Survival [3]?
The Survival was 49.6%.

And the inhibition at 40 µM (RAW264.7)?
The inhibition at 40 µM was 25%.

What about the inhibition [4] of the same molecule?
Its inhibition is 3.4%.

And the inhibition (HEK293)?
The inhibition was 0%.

Which inhibition at 50 µM (Aromatase [1]) does the source give for Cc1cc(Br)ccc1-c1nsc(-c2ccc(Br)cc2C)n1 here?
Its inhibition at 50 µM is 47.8%.

And the IC50 (Aromatase [2])?
The IC50 was greater than 50 µM.

What about the IC50 (MCF7) of the same molecule?
Its IC50 is 39.8 µM.

And the Survival [3]?
Its Survival is 71.3%.

What about the inhibition at 40 µM (RAW264.7) of the same molecule?
Its inhibition at 40 µM is 23.3%.

What about the Survival [5] of the same molecule?
Its Survival is 68.6%.

What about the inhibition [4] of the same molecule?
The inhibition was 2.2%.

What about the Survival [6] of the same molecule?
The Survival was 95.9%.

And the inhibition (HEK293)?
Its inhibition is 6.7%.

What does the source list for Fc1cccc(-c2nsc(-c3cccc(F)c3)n2)c1?
inhibition at 50 µM (Aromatase [1]): 41.8%; IC50 (Aromatase [2]): > 50 µM; IC50 (MCF7): 34.5 µM; Survival [3]: 77.6%; inhibition at 40 µM (RAW264.7): 3.2%; Survival [5]: 77.1%; inhibition [4]: 1.3%; Survival [6]: 73.5%

What does the source list for c1ccc2cc(-c3nsc(-c4ccc5ccccc5c4)n3)ccc2c1?
inhibition at 50 µM (Aromatase [1]): 15.8%; IC50 (Aromatase [2]): > 50 µM; Survival [3]: 88.8%; inhibition at 40 µM (RAW264.7): 0.5%; Survival [5]: 96.9%; inhibition [4]: 1.1%; Survival [6]: 98.1%

Which inhibition at 50 µM (Aromatase [1]) does the source give for Brc1ccccc1-c1nsc(-c2ccccc2Br)n1 here?
Its inhibition at 50 µM is 44.8%.

And the IC50 (Aromatase [2])?
The IC50 was greater than 50 µM.

What about the IC50 (MCF7) of the same molecule?
Its IC50 is 35 µM.

What about the Survival [3] of the same molecule?
Its Survival is 72.5%.

And the inhibition at 40 µM (RAW264.7)?
The inhibition at 40 µM was 9.1%.

And the Survival [5]?
The Survival was 99.1%.

What about the inhibition [4] of the same molecule?
Its inhibition is 1.8%.

And the Survival [6]?
The Survival was 100%.

And the inhibition (HEK293)?
The inhibition was 0%.

Which inhibition at 50 µM (Aromatase [1]) does the source give for CCCCc1ccc(-c2nsc(-c3ccc(CCCC)cc3)n2)cc1 here?
Its inhibition at 50 µM is 35.5%.

What about the IC50 (Aromatase [2]) of the same molecule?
Its IC50 is greater than 50 µM.

What about the Survival [3] of the same molecule?
Its Survival is 100%.

And the inhibition at 40 µM (RAW264.7)?
Its inhibition at 40 µM is -3.5%.

And the inhibition [4]?
Its inhibition is 2.1%.

What does the source list for Cc1cc(Cl)ccc1-c1nsc(-c2ccc(Cl)cc2C)n1?
inhibition at 50 µM (Aromatase [1]): 35.3%; CD [7]: 0.44 µM; CD [8]: 3.8 µM; IC50 (Aromatase [2]): > 50 µM; IC50 (MCF7): 39.5 µM; CD [9]: 2.8 µM; Survival [3]: 77.3%; inhibition at 40 µM (RAW264.7): 10.1%; Survival [5]: 71%; inhibition [4]: 3.7%; Survival [6]: 94.7%; inhibition (HEK293): 0%

With Cc1c(Cl)cccc1-c1nsc(-c2cccc(Cl)c2C)n1 as the molecule, how does the inhibition at 50 µM (Aromatase [1]) read?
The inhibition at 50 µM was 19.8%.

And the CD [7]?
Its CD is 4 µM.

And the CD [8]?
Its CD is 48.7 µM.

And the IC50 (Aromatase [2])?
Its IC50 is greater than 50 µM.

And the IC50 (MCF7)?
Its IC50 is 30.3 µM.

And the CD [9]?
The CD was 38.2 µM.

What about the Survival [3] of the same molecule?
The Survival was 96%.

What about the inhibition at 40 µM (RAW264.7) of the same molecule?
The inhibition at 40 µM was 24.5%.

What about the Survival [5] of the same molecule?
Its Survival is 68%.

And the inhibition [4]?
Its inhibition is 2.3%.

And the Survival [6]?
Its Survival is 100%.

What about the inhibition (HEK293) of the same molecule?
Its inhibition is 20.3%.

Which inhibition at 50 µM (Aromatase [1]) does the source give for FC(F)(F)c1ccccc1-c1nsc(-c2ccccc2C(F)(F)F)n1 here?
Its inhibition at 50 µM is 21.6%.

And the IC50 (Aromatase [2])?
Its IC50 is greater than 50 µM.

What about the Survival [3] of the same molecule?
Its Survival is 88.8%.

And the inhibition at 40 µM (RAW264.7)?
The inhibition at 40 µM was 6.7%.

And the Survival [5]?
Its Survival is 89.8%.

And the inhibition [4]?
Its inhibition is 2.9%.

What about the Survival [6] of the same molecule?
The Survival was 81%.

What about the inhibition (HEK293) of the same molecule?
The inhibition was 0%.

Which inhibition at 50 µM (Aromatase [1]) does the source give for FC(F)(F)c1ccc(-c2nsc(-c3ccc(C(F)(F)F)cc3)n2)cc1 here?
The inhibition at 50 µM was 41%.

What about the IC50 (Aromatase [2]) of the same molecule?
Its IC50 is greater than 50 µM.

What about the Survival [3] of the same molecule?
Its Survival is 97.9%.

And the inhibition at 40 µM (RAW264.7)?
The inhibition at 40 µM was 8.5%.

What about the Survival [5] of the same molecule?
Its Survival is 91%.

What about the inhibition [4] of the same molecule?
The inhibition was 2.5%.

What about the Survival [6] of the same molecule?
The Survival was 71%.

And the inhibition (HEK293)?
Its inhibition is 0%.

Which inhibition at 50 µM (Aromatase [1]) does the source give for Clc1ccc(-c2nsc(-c3ccc(Cl)c(Cl)c3)n2)cc1Cl here?
The inhibition at 50 µM was 23%.

And the IC50 (Aromatase [2])?
The IC50 was greater than 50 µM.

What about the IC50 (MCF7) of the same molecule?
Its IC50 is 23.5 µM.

And the Survival [3]?
The Survival was 80%.

And the inhibition at 40 µM (RAW264.7)?
The inhibition at 40 µM was 21.5%.

And the inhibition [4]?
The inhibition was 9.6%.

Which inhibition at 50 µM (Aromatase [1]) does the source give for COc1ccc(-c2nsc(-c3ccc(OC)cc3)n2)cc1 here?
Its inhibition at 50 µM is 11.1%.

What about the IC50 (Aromatase [2]) of the same molecule?
The IC50 was greater than 50 µM.

And the IC50 (MCF7)?
The IC50 was 17.4 µM.

And the Survival [3]?
The Survival was 94.2%.

And the inhibition at 40 µM (RAW264.7)?
Its inhibition at 40 µM is 1.7%.

What about the inhibition [4] of the same molecule?
Its inhibition is 3.1%.

How did the inhibition at 50 µM (Aromatase [1]) turn out when Clc1ccccc1-c1nsc(-c2ccccc2Cl)n1 was run?
Its inhibition at 50 µM is 49.7%.

And the CD [8]?
The CD was 44.3 µM.

And the IC50 (Aromatase [2])?
Its IC50 is greater than 50 µM.

What about the IC50 (MCF7) of the same molecule?
The IC50 was 35.8 µM.

What about the CD [9] of the same molecule?
Its CD is 34.6 µM.

And the Survival [3]?
The Survival was 75.2%.

What about the inhibition at 40 µM (RAW264.7) of the same molecule?
Its inhibition at 40 µM is -5.9%.

What about the Survival [5] of the same molecule?
Its Survival is 100%.

What about the inhibition [4] of the same molecule?
Its inhibition is 2.8%.

And the Survival [6]?
Its Survival is 83.8%.

With Clc1ccc(-c2nsc(-c3ccc(Cl)cc3Cl)n2)c(Cl)c1 as the molecule, how does the inhibition at 50 µM (Aromatase [1]) read?
The inhibition at 50 µM was 40.3%.

And the IC50 (Aromatase [2])?
The IC50 was greater than 50 µM.

What about the Survival [3] of the same molecule?
Its Survival is 30.6%.

What about the inhibition at 40 µM (RAW264.7) of the same molecule?
The inhibition at 40 µM was 25%.

What about the Survival [5] of the same molecule?
Its Survival is 82.4%.

What about the inhibition [4] of the same molecule?
The inhibition was 2.9%.

And the Survival [6]?
Its Survival is 89.8%.
